Calls of active or inactive are those of the source. The calls are words filed in the database; no cut-off is given here.
Key:
Rattus norvegicus [1] = experiment: Toxicity in Wistar rat assessed as effect on total protein level at 200 mg/kg, po for 14 days; assay type: organism-based; conditions: in vivo, 336 h
Procedure, shortened: (§1)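 Normal Wistar rats are given 200 mg/kg orally for 14 days, with vehicle-treated controls. Serum liver markers (SGOT, SGPT, ALP, total protein, total bilirubin) and renal markers (urea, creatinine, uric acid) are then measured, mean ± S.D.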

[2] = target: T1, Prostaglandin G/H synthase 1 (Ovis aries) (UniProt P05979); experiment: Inhibition of ovine COX1 at 10 uM using arachidonic acid as substrate preincubated for 5 mins followed by substrate addition and measured after 2 mins by ADPH probe-based fluorescence assay relative to control
T1 sequence (whole entry): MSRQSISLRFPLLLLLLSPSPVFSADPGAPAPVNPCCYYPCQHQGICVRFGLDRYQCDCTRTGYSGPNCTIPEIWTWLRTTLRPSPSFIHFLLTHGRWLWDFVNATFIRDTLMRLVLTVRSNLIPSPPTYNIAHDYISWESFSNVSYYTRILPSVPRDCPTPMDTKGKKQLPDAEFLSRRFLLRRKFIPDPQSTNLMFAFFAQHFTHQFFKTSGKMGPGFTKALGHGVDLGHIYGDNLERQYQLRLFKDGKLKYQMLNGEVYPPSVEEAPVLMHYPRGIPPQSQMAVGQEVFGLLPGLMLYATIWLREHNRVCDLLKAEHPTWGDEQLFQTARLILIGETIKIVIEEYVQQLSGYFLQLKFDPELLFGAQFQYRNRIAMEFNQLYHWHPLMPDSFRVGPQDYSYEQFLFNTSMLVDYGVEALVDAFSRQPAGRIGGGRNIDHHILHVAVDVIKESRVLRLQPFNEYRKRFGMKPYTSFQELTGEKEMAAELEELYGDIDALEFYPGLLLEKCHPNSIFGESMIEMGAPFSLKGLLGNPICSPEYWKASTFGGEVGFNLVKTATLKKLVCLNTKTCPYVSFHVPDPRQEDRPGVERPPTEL
Procedure, shortened: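 Kit assay in 100 mM Tris-HCl pH 8.0. Enzyme, heme and inhibitor (DMSO stocks) are incubated 5 min at room temperature. ADPH is added, then arachidonic acid starts the reaction. After 2 min, fluorescence is read at ex 535/em 590 nm. Percent inhibition is taken versus the 100% activity well, background wells included. IC50 is derived from percentage inhibition, mean of three independent experiments.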

Rattus norvegicus [3] = experiment: Toxicity in Wistar rat assessed as lymphocyte level at 200 mg/kg, po for 14 days (reference value: 77.33 +/- 2.08%); assay type: organism-based; conditions: in vivo, 336 h
Mus musculus [4] = experiment: Anticonvulsant activity in Swiss albino mouse assessed as protection against subcutaneous pentylenetetrazole-induced seizures at 300 mg/kg, ip administered 4 hrs prior to PTZ challenge and measured after 30 mins; assay type: functional
Procedure, shortened: (§2)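 Male Swiss Albino mice (25–30 g), 6 per group, dosed i.p. with drugs in sterile saline, then challenged with PTZ 85 mg/kg s.c. (CD97), given at 10 ml/kg, 0.5 h or 4 h later. Each animal is observed singly for seizures. Protection is scored as protected/total animals.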

Mus musculus [5] = experiment: Anticonvulsant activity in Swiss albino mouse assessed as protection against subcutaneous pentylenetetrazole-induced seizures at 30 mg/kg, ip administered 0.5 hrs prior to PTZ challenge and measured after 30 mins; assay type: functional; procedure, shortened: as §2
Rattus norvegicus [6] = experiment: Toxicity in Wistar rat assessed as RBC level at 200 mg/kg, po for 14 days (reference value: 8.19 +/- 0.648 10^6/mm3); assay type: organism-based; conditions: in vivo, 336 h
Rattus norvegicus [7] = experiment: Toxicity in Wistar rat assessed as hemoglobin level at 200 mg/kg, po for 14 days (reference value: 12.87 +/- 0.6 g/dl); assay type: organism-based; conditions: in vivo, 336 h
Rattus norvegicus [8] = experiment: Toxicity in Wistar rat assessed as monocyte level at 200 mg/kg, po for 14 days (reference value: 2.67 +/- 0.58%); assay type: organism-based; conditions: in vivo, 336 h
Rattus norvegicus [9] = experiment: Toxicity in Wistar rat assessed as effect on uric acid level at 200 mg/kg, po for 14 days; assay type: organism-based; conditions: in vivo, 336 h; procedure, shortened: as §1
Rattus norvegicus [10] = experiment: Toxicity in Wistar rat assessed as effect on alkaline phosphatase level at 200 mg/kg, po for 14 days; assay type: organism-based; conditions: in vivo, 336 h; procedure, shortened: as §1
Mus musculus [11] = experiment: Anticonvulsant activity in Swiss albino mouse assessed as protection against subcutaneous pentylenetetrazole-induced seizures at 300 mg/kg, ip administered 0.5 hrs prior to PTZ challenge and measured after 30 mins; assay type: functional; procedure, shortened: as §2
Rattus norvegicus [12] = experiment: Anxiolytic activity in ip dosed PTZ-kindled Wistar rat assessed as time spent in dark zone by light-dark test (reference value: 96.9 +/- 1.25%); assay type: functional
Rattus norvegicus [13] = experiment: Toxicity in Wistar rat assessed as effect on chloride level at 200 mg/kg, po for 14 days; assay type: organism-based; conditions: in vivo, 336 h
Mus musculus [14] = experiment: Anticonvulsant activity in Swiss albino mouse assessed as protection against subcutaneous pentylenetetrazole-induced seizures at 100 mg/kg, ip administered 0.5 hrs prior to PTZ challenge and measured after 30 mins; assay type: functional; procedure, shortened: as §2
Rattus norvegicus [15] = experiment: Toxicity in Wistar rat assessed as effect on blood urea level at 200 mg/kg, po for 14 days; assay type: organism-based; conditions: in vivo, 336 h; procedure, shortened: as §1
Rattus norvegicus [16] = experiment: Toxicity in Wistar rat assessed as eosinophil level at 200 mg/kg, po for 14 days (reference value: 2.67 +/- 0.58%); assay type: organism-based; conditions: in vivo, 336 h
Mus musculus [17] = experiment: Anticonvulsant activity in Swiss albino mouse assessed as protection against subcutaneous pentylenetetrazole-induced seizures at 30 mg/kg, ip administered 4 hrs prior to PTZ challenge and measured after 30 mins; assay type: functional; procedure, shortened: as §2
Mus musculus [18] = experiment: Anticonvulsant activity in Swiss albino mouse assessed as protection against subcutaneous pentylenetetrazole-induced seizures at 100 mg/kg, ip administered 4 hrs prior to PTZ challenge and measured after 30 mins; assay type: functional; procedure, shortened: as §2
Rattus norvegicus [19] = experiment: Toxicity in Wistar rat assessed as effect on SGOT level at 200 mg/kg, po for 14 days; assay type: organism-based; conditions: in vivo, 336 h; procedure, shortened: as §1
Rattus norvegicus [20] = experiment: Cognitive enhancing effect in ip dosed PTZ-kindled rat assessed as decrease in ratio of second interaction trial to first interaction time by social recognition test (reference value: 0.928 +/- 0.234); assay type: functional
Rattus norvegicus [21] = experiment: Toxicity in Wistar rat assessed as effect on creatinine level at 200 mg/kg, po for 14 days; assay type: organism-based; conditions: in vivo, 336 h; procedure, shortened: as §1
Mus musculus [22] = experiment: Anticonvulsant activity in Swiss albino mouse assessed as protection against subcutaneous pentylenetetrazole-induced seizures at 5 mg/kg, ip administered 1 hr prior to PTZ challenge and measured after 30 mins; assay type: functional; conditions: in the assay text read “30 mg/kg” for “5 mg/kg”
Procedure, shortened: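 Mice get a single i.p. dose, then PTZ 85 mg/kg s.c. at 0.5, 1, 2, 3, 4 or 6 h after dosing. Seizure protection is recorded at each interval as percentage of six Swiss Albino mice protected.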

Rattus norvegicus [23] = experiment: Toxicity in Wistar rat assessed as effect on SGPT level at 200 mg/kg, po for 14 days; assay type: organism-based; conditions: in vivo, 336 h; procedure, shortened: as §1
Rattus norvegicus [24] = experiment: Antiepileptic activity in rat model of PTZ-induced epileptiogenesis kindling model assessed as decrease of seizure severity at 30 mg/kg, ip measured up to 28 days; assay type: functional, organism-based
Procedure, shortened: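 Adult male Wistar rats receive PTZ 40 mg/kg i.p. on alternate days for 28 days plus daily i.p. treatment. After each PTZ injection, rats are observed singly for 45 min and scored on the revised Racine scale (stages to 6). Group mean score per week, ±S.D. Statistics are repeated-measures ANOVA with Tukey's test.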

Rattus norvegicus [25] = experiment: Toxicity in Wistar rat assessed as effect on total bilirubin level at 200 mg/kg, po for 14 days; assay type: organism-based; conditions: in vivo, 336 h; procedure, shortened: as §1

In the case of `Cc1ccc(NC(=S)NNC(=O)Nc2ccc(S(C)(=O)=O)cc2)cc1`, the Activity (Rattus norvegicus [1]) is reported as “Non-Toxic”, the inhibition [2] is reported as “inactive” and the Activity (Rattus norvegicus [3]) is reported as 73%. It also gave an Activity (Mus musculus [4]) of 83%, an Activity (Mus musculus [5]) of 83% and an Activity (Rattus norvegicus [6]) of 7.34 ×10⁶ /mm3. For the same molecule, the Activity (Rattus norvegicus [7]) was 14.15 g/dL, the Activity (Rattus norvegicus [8]) was 2.5% and the Activity (Rattus norvegicus [9]) was “Non-Toxic”. The Activity (Rattus norvegicus [10]) was “Non-Toxic”, the Activity (Mus musculus [11]) was 83% and the Activity (Rattus norvegicus [12]) was 86.6%. For the same molecule, the Activity (Rattus norvegicus [13]) was “Non-Toxic”, the Activity (Mus musculus [14]) was 67% and the Activity (Rattus norvegicus [15]) was “Non-Toxic”. It also gave an Activity (Rattus norvegicus [16]) of 2.5%, an Activity (Mus musculus [17]) of 83% and an Activity (Mus musculus [18]) of 83%. For the same molecule, the Activity (Rattus norvegicus [19]) was “Non-Toxic”, the Ratio (Rattus norvegicus [20]) was 0.561 and the Activity (Rattus norvegicus [21]) was “Non-Toxic”. The Activity (Mus musculus [22]) was 67%, the Activity (Rattus norvegicus [23]) was “Non-Toxic” and the Activity (Rattus norvegicus [24]) was “Active”. For the same molecule, the Activity (Rattus norvegicus [25]) was “Non-Toxic”.

From ChEMBL document CHEMBL4152211, “Discovery of novel Methylsulfonyl phenyl derivatives as potent human Cyclooxygenase-2 inhibitors with effective anticonvulsant action: Design, synthesis, in-silico, in-vitro and in-vivo evaluation” (Eur J Med Chem, 2018)
